In brackets after ≈: the same amount, converted by molar mass.
Experiments:
[1] = Distribution (50 mg/kg) was determined in lung 15 min after intravenous administration; format: ADME, organism-based; conditions: read-out: Tissue distribution
In short: (§1)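 Wistar rats (200-250 g, groups of five) given 50 mg/kg in sterile water iv or im; killed at set times, lung, liver and kidney homogenized in 0.1 M pH 7.3 phosphate buffer (tissue:buffer 1:5). Drug assayed by agar diffusion on Nutrient Agar with E. coli ATCC 10536 (37 °C, 18 h); standards in phosphate buffer; detection limit 0.5 μg/mL; mean ± SEM.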

[2] = Distribution (50 mg/kg) was determined in lung 60 min after intramuscular administration; format: ADME, organism-based; conditions: im, read-out: Tissue distribution; in short: as §1
Enterobacter = assay: Geometrical average of minimum bactericidal concentration was determined in isosensitest broth against Enterobacter; format: functional
[3] = Distribution (50 mg/kg) was determined in liver 5 min after intravenous administration; format: ADME, organism-based; conditions: read-out: Tissue distribution; in short: as §1
[4] = Serum level was determined at 240 min after intramuscular administration of 50 mg/kg in rats; format: ADME, organism-based; design: dose 50 mg/kg, route intramuscular; conditions: rat, im, read-out: Serum level
In short: (§2)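 Dose 50 mg/kg in sterile water, iv or im, to Wistar rats 200-250 g, five per time point; killed at set intervals, blood centrifuged for serum. Antibiotic measured by agar diffusion on Nutrient Agar with E. coli ATCC 10536 (37 °C, 18 h), standards diluted in serum; detection limit 1 μg/mL. Mean ± SEM of five rats.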

Pseudomonas = assay: Geometrical average of minimum bactericidal concentration was determined in isosensitest broth against Pseudomonas; format: functional
[5] = Distribution (50 mg/kg) was determined in kidney 15 min after intravenous administration; format: ADME, organism-based; conditions: read-out: Tissue distribution; in short: as §1
Salmonella = assay: Geometrical average of minimum inhibitory concentration was determined in isosensitest broth against Salmonella; format: functional
[6] = Serum level was determined at 30 min after an intravenous administration of 50 mg/kg in rats; format: ADME, organism-based; design: dose 50 mg/kg, route intravenous; conditions: rat, read-out: Serum level; in short: as §2
[7] = Serum level was determined at 360 min after intramuscular administration of 50 mg/kg in rats; format: ADME, organism-based; design: dose 50 mg/kg, route intramuscular; conditions: rat, im, read-out: Serum level; in short: as §2
[8] = Distribution (50 mg/kg) was determined in kidney 120 min after intravenous administration; format: ADME, organism-based; conditions: in vivo, 2 h; in short: as §1
Klebsiella pneumoniae = assay: In vivo protective dose was determined in infected swiss mice (120/strain) infected ip with Klebsiella pneumoniae 102 with an inoculum size-0.5 mL of 10 E5 CFU/mL of suspension. Activity in range of 10.47-22.94
Salmonella typhimurium = assay: In vivo protective dose was determined in infected swiss mice (120/strain) infected ip with Salmonella Typhimurium T.O. with an inoculum size-0.5 mL of 10 E6 CFU/mL of suspension. Activity in range of 5.47-15.81; format: functional, Salmonella enterica subsp. enterica serovar Typhimurium; conditions: Salmonella enterica
[9] = Distribution (50 mg/kg) was determined in kidney 5 min after intravenous administration; format: ADME, organism-based; conditions: read-out: Tissue distribution; in short: as §1
Streptococcus = assay: Geometrical average of minimum inhibitory concentration was determined in isosensitest broth against Streptococcus; format: functional
Staphylococcus aureus = assay: Geometrical average of minimum inhibitory concentration was determined in isosensitest broth against Staphylococcus (P); format: functional
[10] = Distribution (50 mg/kg) was determined in kidney 120 min after intramuscular administration; format: ADME, organism-based; conditions: im, read-out: Tissue distribution; in short: as §1
Neisseria perflava [11] = assay: Geometrical average of minimum bactericidal concentration was determined in isosensitest broth against Neisseria perfl (1); format: functional
[12] = Half-life administered, intramuscularly; format: ADME; conditions: im
In short: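 Wistar rats (200-250 g, groups of five) given 50 mg/kg in sterile water iv or im; killed at 5-360 min, serum separated. Levels by agar diffusion bioassay, E. coli ATCC 10536 test organism, 37 °C 18 h, standards in serum (detection limit 1 μg/mL); elimination half-life derived from serum time course.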

Neisseria perflava [13] = assay: Geometrical average of minimum inhibitory concentration was determined in isosensitest broth against Neisseria perfl.; format: functional
[14] = Distribution (50 mg/kg) was determined in lung 5 min after intramuscular administration; format: ADME, organism-based; conditions: im, read-out: Tissue distribution; in short: as §1
Sarcina = assay: Geometrical average of minimum bactericidal concentration was determined in isosensitest broth against Sarcina; format: functional
[15] = Distribution (50 mg/kg) was determined in liver 60 min after intramuscular administration; format: ADME, organism-based; conditions: im, read-out: Tissue distribution; in short: as §1
[16] = Distribution (50 mg/kg) was determined in lung 120 min after intravenous administration; format: ADME, organism-based; conditions: in vivo, 2 h; in short: as §1
[17] = Distribution (50 mg/kg) was determined in kidney 30 min after intramuscular administration; format: ADME, organism-based; conditions: im, read-out: Tissue distribution; in short: as §1
Escherichia coli = assay: Minimum inhibitory concentration against Escherichia coli ISM strain; format: functional
Proteus = assay: Geometrical average of minimum bactericidal concentration was determined in isosensitest broth against Proteus; format: functional, Proteus sp.
[18] = Geometrical average of minimum inhibitory concentration was determined in isosensitest broth against gram-negative strains.; format: functional

`Cn1nnnc1SCC1=C(C(=O)O)N2C(=O)[C@@H](NC(=O)/C(=N/N)c3csc(N)n3)[C@H]2SC1` gave a concentration at 0.25 h [1] of 17500 ng/g, a concentration at 1 h [2] of 7660 ng/g and an MBC (Enterobacter) of 3.12 µg/mL (≈ 6.28 µM). The concentration at 5 min [3] was 43200 ng/g, the concentration at 4 h [4] was 10200 ng/mL and the MBC (Pseudomonas) was > 100 µg/mL. For the same molecule, the concentration at 0.25 h [5] was 50600 ng/g, the MIC (Salmonella) was 0.86 µg/mL (≈ 1.73 µM) and the concentration at 0.5 h [6] was 87200 ng/mL. For the same molecule, the concentration at 6 h [7] was 3430 ng/mL, the Tissue distribution [8] was “Undetectable” and the ED50 (Klebsiella pneumoniae) was 15.5 mg/kg. It also gave an ED50 (Salmonella typhimurium) of 9.3 mg/kg, a concentration at 5 min [9] of 107000 ng/g and an MIC (Streptococcus) of 25 µg/mL (≈ 50.3 µM). The MIC (Staphylococcus aureus) was 35.3 µg/mL (≈ 71.1 µM), the concentration at 2 h [10] was 10200 ng/g and the MBC (Neisseria perflava [11]) was < 0.09 µg/mL. The half-life [12] was 1.15 h, the MIC (Neisseria perflava [13]) was < 0.09 µg/mL and the concentration at 5 min [14] was ≤ 5000 ng/g. For the same molecule, the MBC (Sarcina) was 2.21 µg/mL (≈ 4.45 µM), the concentration at 1 h [15] was 15100 ng/g and the Tissue distribution [16] was “Undetectable”. It also gave a concentration at 0.5 h [17] of 36200 ng/g, an MIC (Escherichia coli) of 1.1 µg/mL (≈ 2.22 µM) and an MBC (Proteus) of 2.45 µg/mL (≈ 4.93 µM). The MIC [18] was 1.74 µg/mL (≈ 3.5 µM).
